One data set deals with PANC-1. As to the kind of experiment: Cytotoxicity against human PANC1 cells after 72 hrs by MTS assay. The class given is functional, cell-based. To be noted: PANC-1, 72 h. The gist of the method:
(§1)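 Cell proliferation of MCF-7, MDA-MB-231, AsPC1 and Panc-1 measured by MTS assay; IC50 in μM.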
(In general: Tetrazolium dyes change colour on reduction, which living cells bring about.)

The subject of a further data set is MCF7. As to the kind of experiment: Cytotoxicity against human ER positive MCF7 cells after 72 hrs by MTS assay. It is filed as functional, cell-based. To be noted: MCF7, 72 h. The gist of the method: as §1
The test system of data set [1] is MDA-MB-231. As to the kind of experiment: Cytotoxicity against human ER negative MDA-MB-231 cells after 72 hrs by MTS assay. The class given is functional, cell-based. The note with it: MDA-MB-231, 72 h. Summed up: as §1
A further data set has as its system ASPC1. As to the kind of experiment: Cytotoxicity against human AsPC1 cells after 72 hrs by MTS assay. The note with it: ASPC1, 72 h. It is filed as functional, cell-based. Summed up:
as §1

Data set [2] deals with MDA-MB-231. As to the kind of experiment: Induction of apoptosis in human ER negative MDA-MB-231 cells at 1 to 10 uM after 48 hrs by light microscopic analysis. The class given is functional, cell-based. Summed up:
(§2)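 MDA-MB-231 cells treated 48 h at 1, 5 and 10 μM; cell morphology, growth and apoptotic features examined under light microscopy.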

The subject of data set [3] is MDA-MB-231. Kind of data set: Antiproliferative activity against human ER negative MDA-MB-231 cells at 1 to 10 uM after 48 hrs by light microscopic analysis. The class given is functional, cell-based. The gist of the method: as §2
Data set [4] concerns MDA-MB-231. As to the kind of experiment: Induction of morphological changes in human ER negative MDA-MB-231 cells at 1 to 10 uM after 48 hrs by light microscopic analysis. It is filed as functional, cell-based. The gist of the method:
as §2

A short description of data set [5]: Solubility of the compound in water. The class given is physicochemical.
Data set [6] relates to MDA-MB-231. Kind of data set: Antiproliferative activity against human ER negative MDA-MB-231 cells at 10 to 20 uM after 24 hrs by MTT assay. The class given is functional, cell-based. The gist of the method:
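MDA-MB-231 cells exposed 24 h; proliferation read by MTT assay.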

For data set [7], the system named is MDA-MB-231. As to the kind of experiment: Induction of apoptosis in human ER negative MDA-MB-231 cells assessed as cleavage of caspase-3 after 48 hrs. The class given is functional, cell-based.
Data set [8] concerns the target Signal transducer and activator of transcription 3 (Homo sapiens) (UniProt P40763). Kind of data set: Inhibition of STAT3 in human ER negative MDA-MB-231 cells assessed as reduction of total STAT3 level at 1 to 10 uM after 24 hrs by Western blot analysis. It is filed as cell-based. Summed up:
(§3)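 MDA-MB-231 cells treated with a series of doses for 24 h; total STAT3 and Tyr-705-phosphorylated STAT3 detected by Western blot.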
In general terms: Immunoblotting shows a protein as a band on a membrane.

The subject of data set [9] is MDA-MB-231. As to the kind of experiment: Antitumor activity against human ER negative MDA-MB-231 cells xenografted in nude mouse assessed as inhibition of tumor growth at 25 mg/kg, po qd for 5 days. It is filed as functional, organism-based. Also noted: dose 25 mg/kg. The gist of the method: (§4)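 MDA-MB-231 xenografts in mice; tumor growth followed after intraperitoneal or oral dosing, doses as listed per line.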
In general terms: Xenograft models place foreign cells or tissue in a host animal.

In data set [10] the target is Signal transducer and activator of transcription 3 (Homo sapiens) (UniProt P40763). Kind of data set: Inhibition of STAT3 promoter activity in human ER negative MDA-MB-231 cells after 24 hrs by dual luciferase reporter assay. It is filed as cell-based. Summed up:
(§5)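 MDA-MB-231 cells pretreated 24 h at various concentrations, then transiently transfected with pSTAT3-Luc vector; STAT3 promoter activity by dual luciferase reporter assay, expressed relative to control.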

Data set [11] concerns MDA-MB-231. As to the kind of experiment: Induction of apoptosis in human ER negative MDA-MB-231 cells assessed as cleavage of caspase-3 at 1 to 10 uM after 48 hrs. It is filed as functional, cell-based.
Data set [12] has as its target Signal transducer and activator of transcription 3 (Homo sapiens) (UniProt P40763). Kind of data set: Inhibition of STAT3 promoter activity in human ER negative MDA-MB-231 cells at 10 uM after 24 hrs by dual luciferase reporter assay. It is filed as cell-based. The gist of the method: as §5
In data set [13] the test system is MDA-MB-231. Kind of data set: Antitumor activity against human ER negative MDA-MB-231 cells xenografted in nude mouse assessed as inhibition of tumor growth at 7.5 mg/kg, ip qd for 5 days. Also noted: dose 7.5 mg/kg. The class given is functional, organism-based. The gist of the method:
as §4

For data set [14], the system named is MDA-MB-231. As to the kind of experiment: Induction of apoptosis in human ER negative MDA-MB-231 cells using annexin-V staining at 1 to 10 uM after 48 hrs by flow cytometry. The class given is functional, cell-based. The gist of the method:
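Apoptosis in MDA-MB-231 cells measured by annexin V staining with flow cytometry across a dose range.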

For data set [15], the system named is MDA-MB-231. Kind of data set: Induction of apoptosis in human ER negative MDA-MB-231 cells assessed as down regulation of cycline D1 at 1 to 10 uM after 48 hrs. The class given is functional, cell-based.
Data set [16] has as its target Signal transducer and activator of transcription 3 (Homo sapiens) (UniProt P40763). Kind of data set: Inhibition of STAT3 promoter activity in human ER negative MDA-MB-231 cells at 20 uM after 24 hrs by dual luciferase reporter assay. The class given is cell-based. The gist of the method: as §5
For data set [17] the target is unchanged. As to the kind of experiment: Inhibition of STAT3 in human ER negative MDA-MB-231 cells assessed as reduction of phosphorylated STAT3 at Tyr-705 level at 1 to 10 uM after 24 hrs by Western blot analysis. It is filed as cell-based. The gist of the method:
as §3

Data set [18] relates to MDA-MB-231. As to the kind of experiment: Antitumor activity against human ER negative MDA-MB-231 cells xenografted in nude mouse assessed as inhibition of tumor growth at 75 mg/kg, po qd for 5 days. The class given is functional, organism-based. Also noted: dose 75 mg/kg. Summed up:
as §4

For data set [19], the system named is MDA-MB-231. As to the kind of experiment: Antitumor activity against human ER negative MDA-MB-231 cells xenografted in nude mouse assessed as inhibition of tumor growth at 12.5 mg/kg, ip qd for 5 days. It is filed as functional, organism-based. Further details: dose 12.5 mg/kg. Summed up: as §4

Molecules are shown by their SMILES. Values after ≈ are worked out from the molar mass of the structure shown. Active and inactive are the calls of the source. No cut-off for these calls is given here.

For orientation: IC50 means the point on the concentration scale where inhibition reaches its midpoint. A lower IC50 goes with inhibition by little substance. As usually defined, the solubility is the concentration that dissolves in the medium under given conditions. As usually defined, the inhibition is how much of the control response was suppressed.

Signal transducer and activator of transcription 3 (Homo sapiens), sequence (P40763 whole entry): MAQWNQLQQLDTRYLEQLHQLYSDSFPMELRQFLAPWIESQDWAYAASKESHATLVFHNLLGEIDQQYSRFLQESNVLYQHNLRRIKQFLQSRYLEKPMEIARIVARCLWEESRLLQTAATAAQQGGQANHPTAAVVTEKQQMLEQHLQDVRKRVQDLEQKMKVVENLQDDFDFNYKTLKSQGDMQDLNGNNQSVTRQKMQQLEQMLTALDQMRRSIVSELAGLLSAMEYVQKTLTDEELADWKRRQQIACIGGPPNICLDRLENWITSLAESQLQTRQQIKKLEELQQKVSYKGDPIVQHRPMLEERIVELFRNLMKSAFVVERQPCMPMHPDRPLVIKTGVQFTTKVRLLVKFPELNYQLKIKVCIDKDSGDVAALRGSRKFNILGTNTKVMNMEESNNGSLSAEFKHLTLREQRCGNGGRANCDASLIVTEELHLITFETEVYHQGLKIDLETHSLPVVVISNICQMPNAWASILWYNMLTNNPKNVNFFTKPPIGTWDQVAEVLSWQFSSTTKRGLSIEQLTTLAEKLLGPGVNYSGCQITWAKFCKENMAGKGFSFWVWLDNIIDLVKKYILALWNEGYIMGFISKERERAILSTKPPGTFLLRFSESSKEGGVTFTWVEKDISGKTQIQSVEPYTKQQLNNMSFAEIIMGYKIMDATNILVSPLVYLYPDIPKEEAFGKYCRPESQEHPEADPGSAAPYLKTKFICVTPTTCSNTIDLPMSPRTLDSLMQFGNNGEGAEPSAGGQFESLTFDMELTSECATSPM

As to `O=C(Nc1ccc([N+](=O)[O-])cc1Cl)c1cc(Cl)ccc1OCCN1CCOCC1`, the half-inhibitory concentration (IC50) in the data set with PANC-1 was more than 10 µM; in the data set on MCF7, 9.87 µM; in the data set with MDA-MB-231 [1], 18 µM; in the data set with ASPC1, 72.2 µM.

Regarding `NCCCCCOc1ccc(Cl)cc1C(=O)Nc1ccc([N+](=O)[O-])cc1Cl`, the IC50 in the data set on PANC-1 stood at 4.67 µM; in the data set on MCF7, 3.49 µM; in the data set on MDA-MB-231 [1] it was 3.1 µM; in the data set on ASPC1 it was 2.08 µM.

In the case of `O=C(Nc1ccc([N+](=O)[O-])cc1Cl)c1cc(Cl)ccc1OC1CCNCC1` [listing 1 of 2 here], the result with MDA-MB-231 [2], in the data set on MDA-MB-231 [3] and in the data set on MDA-MB-231 [4] was Active.

Consider `NCCCOc1ccc(Cl)cc1C(=O)Nc1ccc([N+](=O)[O-])cc1Cl`, for which the half-maximal inhibitory concentration (IC50) with PANC-1 stood at 3.11 µM; in the data set with MCF7, 3.11 µM; with MDA-MB-231 [1], 2.61 µM; in the data set with ASPC1, 4.2 µM.

Consider `Cl.O=C(Nc1ccc([N+](=O)[O-])cc1Cl)c1cc(Cl)ccc1OC1CCNCC1`, for which the solubility in data set [5] (buffer) was 248 µg/mL.

Take `CN1CCN(CCOc2ccc(Cl)cc2C(=O)Nc2ccc([N+](=O)[O-])cc2Cl)CC1`: the IC50 with MCF7 and with MDA-MB-231 [1] was more than 10 µM throughout.

As to `CN1CCC(Oc2ccc(Cl)cc2C(=O)Nc2ccc([N+](=O)[O-])cc2Cl)CC1`, the IC50 is more than 10 µM in the data set with PANC-1, 4.11 µM with MCF7, 2.69 µM in the data set with MDA-MB-231 [1] and 3.51 µM with ASPC1.

Regarding `NCCCCOc1ccc(Cl)cc1C(=O)Nc1ccc([N+](=O)[O-])cc1Cl`, the half-maximal inhibitory concentration (IC50) in the data set with PANC-1 is more than 10 µM; in the data set on MCF7, 3.7 µM; with MDA-MB-231 [1], 2.37 µM; with ASPC1, 7.4 µM.

As for `O=C(Nc1ccc([N+](=O)[O-])cc1Cl)c1cc(Cl)ccc1OCCN1CCCCC1`, the IC50 with MCF7 and with MDA-MB-231 [1] was more than 10 µM each time.

In the case of `CC(=O)Nc1ccc(NC(=O)c2cc(Cl)ccc2OC2CCNCC2)c(Cl)c1`, the results for the concentration for half-maximal inhibition (IC50) in the data set with MCF7 and in the data set with MDA-MB-231 [1] were more than 10 µM and 5.87 µM, respectively.

For the compound `NCCOc1ccc(Cl)cc1C(=O)Nc1ccc([N+](=O)[O-])cc1Cl`, the outcome (in the data set on MDA-MB-231 [6]; in the data set with MDA-MB-231 [2]; in data set [10]; in the data set with MDA-MB-231 [11]; in the data set on MDA-MB-231 [14]; in the data set on MDA-MB-231 [3]) was Active. Also, the result in the data set with MDA-MB-231 [15] and in the data set on MDA-MB-231 [4] was Active. For the same compound, the Activity entry with MDA-MB-231 [7] was “Dose-dependent effect”. Moreover, the IC50 in the data set on PANC-1 came out at 1.08 µM; in the data set on MCF7, 0.91 µM; in the data set with MDA-MB-231 [1], 1.64 µM; in the data set on ASPC1, 1.9 µM. Besides, the inhibition result in data set [8] and in data set [17] was “Active” each time. The TGI entry with MDA-MB-231 [9] and in the data set with MDA-MB-231 [13] was “Active” in each case. Besides, the inhibition result in data set [10] was “Dose-dependent effect”; in data set [12] it was 32%; in data set [16] it was 62%.

In the case of `CS(=O)(=O)Nc1ccc(NC(=O)c2cc(Cl)ccc2OC2CCNCC2)c(Cl)c1`, the IC50 with MCF7 and in the data set with MDA-MB-231 [1] was more than 10 µM in each case.

Regarding `O=C(Nc1ccc([N+](=O)[O-])cc1Cl)c1cc(Cl)ccc1OC1CCNCC1` [listing 2 of 2 here], the IC50 in the data set with PANC-1 was found to be 0.54 µM; in the data set on MCF7, 0.25 µM; in the data set on MDA-MB-231 [1], 0.29 µM; in the data set with ASPC1 it was 2.76 µM.

With `CN(C)CCOc1ccc(Cl)cc1C(=O)Nc1ccc([N+](=O)[O-])cc1Cl`, the IC50 in the data set on MCF7 and with MDA-MB-231 [1] was more than 10 µM in each case.

On to `O=C(Nc1ccc([N+](=O)[O-])cc1Cl)c1cc(Cl)ccc1OCCN1CCNCC1`, for which the concentration for half-maximal inhibition (IC50) amounted to 12.4 µM in the data set on MCF7 and 8.7 µM with MDA-MB-231 [1].

On to `NCCOCCOc1ccc(Cl)cc1C(=O)Nc1ccc([N+](=O)[O-])cc1Cl`, for which the IC50 was more than 10 µM with PANC-1, 9.37 µM in the data set on MCF7, 5.3 µM in the data set on MDA-MB-231 [1] and more than 10 µM in the data set with ASPC1.

As for `O=C(Nc1ccc([N+](=O)[O-])cc1Cl)c1cc(Cl)ccc1O` [NICLOSAMIDE], the result (in the data set on MDA-MB-231 [6]; with MDA-MB-231 [2]; in data set [10]; in the data set with MDA-MB-231 [3]; in the data set with MDA-MB-231 [4]) was Active. Also, in the data set with MDA-MB-231 [7], the Activity result was “Dose-dependent effect”. For the same compound, the concentration for half-maximal inhibition (IC50) was 1.73 µM in the data set on PANC-1, 1.06 µM in the data set with MCF7, 0.79 µM with MDA-MB-231 [1] and 1.47 µM in the data set with ASPC1. Also, the solubility in data set [5] (water, read-out: solubility) was determined as 0.23 µg/mL (≈ 0.703 µM). In addition, the inhibition entry in data set [8], in data set [12], in data set [16] and in data set [17] was “Active” each time. Further, the TGI result in the data set with MDA-MB-231 [18] and with MDA-MB-231 [19] was “Active” each time.

For `O=C(Nc1ccc([N+](=O)[O-])cc1Cl)c1cc(Cl)ccc1OCCF`, the IC50 with MCF7 and in the data set with MDA-MB-231 [1] was more than 10 µM in each case.
